Values after ≈ are worked out from the molar mass of the structure shown.
Columns and labels:
[1] = tested on: Rattus norvegicus; assay: Antiinflammatory activity in Wistar rat assessed as inhibition of carrageenan-induced paw edema measured after 1 hr at 6 mg/kg, po equimolar dose of indomethacin administered 1 hr before carrageenan challenge; type: functional
Procedure, shortened: (§1)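 Wistar rats of either sex, 120–140 g, fasted 24 h, n = 6 per group. Compounds were suspended in 1.0% aqueous sodium CMC and dosed orally, equimolar to indomethacin 6 mg/kg, 1 h before subplantar carrageenan (1.0% w/v, 0.1 mL) into the right hind paw. Paw volume was read by plethysmometer before and after injection. Results are % inhibition versus vehicle control. ANOVA with Dunnett's test.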

[2] = tested on: Rattus norvegicus; assay: Antiinflammatory activity in Wistar rat assessed as inhibition of carrageenan-induced paw edema measured after 2 hrs at 6 mg/kg, po equimolar dose of indomethacin administered 1 hr before carrageenan challenge; type: functional; procedure, shortened: as §1
[3] = tested on: Mus musculus; assay: Analgesic activity in Swiss albino mouse assessed as inhibition of acetic acid-induced writhing at 0.00001911 mol/kg, po administered 1 hr before acetic acid challenge measured after 25 mins; type: functional
Procedure, shortened: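 Acetic acid writhing in mice. Compounds were suspended in 1.0% aqueous sodium CMC and given orally at equimolar doses equivalent to 6 mg/kg indomethacin (0.00001911 mol/kg). Writhes were counted over 25 min after treatment, n = 6, and reported as % inhibition versus vehicle control. One-way ANOVA with Dunnett's test.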

[4] = tested on: Aorta; assay: Vasorelaxant activity in Wistar rat aorta assessed as inhibition of norepinephrine-induced contractions; type: functional, tissue-based
Procedure, shortened: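 Endothelium-intact aortic rings were accepted only if relaxation was ≥70% of the NE-induced contraction. Rings were then contracted with NE or 30 mM KCl, and test compounds were added cumulatively once a stable plateau was reached. EC50 values were calculated from cumulative concentration-response curves.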

[5] = tested on: Rattus norvegicus; assay: Antiinflammatory activity in Wistar rat assessed as inhibition of carrageenan-induced paw edema measured after 3 hrs at 6 mg/kg, po equimolar dose of indomethacin administered 1 hr before carrageenan challenge; type: functional; procedure, shortened: as §1
[6] = Induction of nitric oxide release at 0.1 mM in pH 7.4 phosphate buffer in presence of 5 mM L-cysteine by Griess method; settings: pH 7.4, 100 µM
[7] = tested on: Rattus norvegicus; assay: Gastrointestinal toxicity in Wistar rat assessed as gastric mucosal layer disruption at 34.84 mg/kg, po by histopathological study; type: organism-based, Gastric mucosa; parameters: dose 34.84 mg/kg, route oral; settings: in vivo
[8] = tested on: Rattus norvegicus; assay: Gastrointestinal toxicity in Wistar rat assessed as ulcer incidence at 34.84 mg/kg, po; type: organism-based; parameters: dose 34.84 mg/kg, route oral; settings: in vivo
[9] = tested on: Rattus norvegicus; assay: Gastrointestinal toxicity in Wistar rat assessed as gastric mucosal layer disruption at 38.27 mg/kg, po by histopathological study; type: organism-based, Gastric mucosa; parameters: dose 38.27 mg/kg, route oral; settings: in vivo
[10] = tested on: Rattus norvegicus; assay: Gastrointestinal toxicity in Wistar rat assessed as ulcer index at 38.27 mg/kg, po; type: organism-based; parameters: dose 38.27 mg/kg, route oral; settings: in vivo
[11] = tested on: Rattus norvegicus; assay: Gastrointestinal toxicity in Wistar rat assessed as ulcer index at 34.84 mg/kg, po; type: organism-based; parameters: dose 34.84 mg/kg, route oral; settings: in vivo
[12] = tested on: Rattus norvegicus; assay: Gastrointestinal toxicity in Wistar rat assessed as gastric mucosal layer disruption at 33.70 mg/kg, po by histopathological study; type: organism-based, Gastric mucosa; parameters: dose 33.7 mg/kg, route oral; settings: in vivo, 33.7 mg/kg
[13] = tested on: Rattus norvegicus; assay: Gastrointestinal toxicity in Wistar rat assessed as ulcer incidence at 38.27 mg/kg, po; type: organism-based; parameters: dose 38.27 mg/kg, route oral; settings: in vivo
[14] = tested on: Rattus norvegicus; assay: Gastrointestinal toxicity in Wistar rat assessed as gastric mucosal layer disruption at 40.71 mg/kg, po by histopathological study; type: organism-based, Gastric mucosa; parameters: dose 40.71 mg/kg, route oral; settings: in vivo
[15] = tested on: Rattus norvegicus; assay: Gastrointestinal toxicity in Wistar rat assessed as ulcer index at 33.70 mg/kg, po; type: organism-based; parameters: dose 33.7 mg/kg, route oral; settings: in vivo, 33.7 mg/kg
[16] = tested on: Rattus norvegicus; assay: Gastrointestinal toxicity in Wistar rat assessed as ulcer index at 40.71 mg/kg, po; type: organism-based; parameters: dose 40.71 mg/kg, route oral; settings: in vivo
[17] = tested on: Rattus norvegicus; assay: Gastrointestinal toxicity in Wistar rat assessed as ulcer incidence at 40.71 mg/kg, po; type: organism-based; parameters: dose 40.71 mg/kg, route oral; settings: in vivo
[18] = tested on: Rattus norvegicus; assay: Gastrointestinal toxicity in Wistar rat assessed as ulcer incidence at 33.70 mg/kg, po; type: organism-based; parameters: dose 33.7 mg/kg, route oral; settings: in vivo, 33.7 mg/kg
[19] = tested on: Rattus norvegicus; assay: Gastrointestinal toxicity in Wistar rat assessed as ulcer incidence at 24 mg/kg, po; type: organism-based; parameters: dose 24 mg/kg, route oral; settings: in vivo
[20] = tested on: Rattus norvegicus; assay: Gastrointestinal toxicity in Wistar rat assessed as gastric mucosal layer disruption at 24 mg/kg, po by histopathological study; type: organism-based, Gastric mucosa; parameters: dose 24 mg/kg, route oral; settings: in vivo
[21] = tested on: Rattus norvegicus; assay: Antiinflammatory activity in Wistar rat assessed as inhibition of carrageenan-induced paw edema measured after 2 hrs at 6 mg/kg, po administered 1 hr before carrageenan challenge; type: functional; procedure, shortened: as §1
[22] = tested on: Rattus norvegicus; assay: Antiinflammatory activity in Wistar rat assessed as inhibition of carrageenan-induced paw edema measured after 3 hrs at 6 mg/kg, po administered 1 hr before carrageenan challenge; type: functional; procedure, shortened: as §1
[23] = tested on: Rattus norvegicus; assay: Antiinflammatory activity in Wistar rat assessed as inhibition of carrageenan-induced paw edema measured after 1 hr at 6 mg/kg, po administered 1 hr before carrageenan challenge; type: functional; procedure, shortened: as §1

Row | Structure (SMILES) | EC50 [4] [µg/mL] | Activity [6] [%] | inhibition in vivo [1] [%] | inhibition in vivo [2] [%] | inhibition (INH) [3] [%] | inhibition in vivo [5] [%] | Activity [7] | Activity [8] | Activity [9] | Activity [10] | Activity [11] | Activity [12] | Activity [13] | Activity [14] | Activity [15] | Activity [16] | Activity [17] | Activity [18] | also measured
1 | CCOC(=O)c1c(-c2ccc([N+](=O)[O-])cc2)n(-c2ccc(C(=O)NNC(=O)CO[N+](=O)[O-])cc2)[nH]c1=O | 28.2 (≈ 54.8 µM) | 0.49 | 27.8 | 28.1 | 45.9 | 22.2 |  |  |  |  |  |  |  |  |  |  |  |  | 
2 | CCOC(=O)c1c(-c2ccccc2O)n(-c2ccc(C(=O)NNC(=O)CO[N+](=O)[O-])cc2)[nH]c1=O | 70.8 (≈ 146 µM) | 0.27 | 27.8 | 26.6 | 10.78 | 21.1 |  |  |  |  |  |  |  |  |  |  |  |  | 
3 | CCOC(=O)c1c(-c2ccc(Cl)cc2)n(-c2ccc(C(=O)NNC(=O)CO[N+](=O)[O-])cc2)[nH]c1=O | 50.2 (≈ 99.6 µM) | 0.37 | 3.2 | 10.4 | 6.86 | 6.43 |  |  |  |  |  |  |  |  |  |  |  |  | 
4 | CCOC(=O)c1c(-c2ccccc2OC)n(-c2ccc(C(=O)NNC(=O)CO[N+](=O)[O-])cc2)[nH]c1=O | 63.1 (≈ 126 µM) | 0.35 | 31 | 30.7 | 50.98 | 25.1 | Non-toxic | Non-toxic | Non-toxic | Non-toxic | Non-toxic | Non-toxic | Non-toxic | Non-toxic | Non-toxic | Non-toxic | Non-toxic | Non-toxic | 
5 | CCOC(=O)c1c(-c2ccccc2)n(-c2ccc(C(=O)NNC(=O)CO[N+](=O)[O-])cc2)[nH]c1=O | 35.5 (≈ 75.6 µM) | 0.46 | 54 | 57.8 | 56.86 | 59.6 | Non-toxic | Non-toxic | Non-toxic | Non-toxic | Non-toxic | Non-toxic | Non-toxic | Non-toxic | Non-toxic | Non-toxic | Non-toxic | Non-toxic | 
6 | O=C(O)Cc1ccccc1Nc1c(Cl)cccc1Cl [DICLOFENAC] |  |  |  |  |  |  |  |  |  |  |  |  |  |  |  |  |  |  | Activity [19]: Toxic; Activity [20]: Toxic
7 | COc1ccc2c(c1)c(CC(=O)O)c(C)n2C(=O)c1ccc(Cl)cc1 [INDOMETHACIN] |  |  |  |  | 54.9 |  |  |  |  |  |  |  |  |  |  |  |  |  | inhibition in vivo at 6 mg/kg [21]: 58.3%; inhibition in vivo at 6 mg/kg [22]: 57.9%; inhibition in vivo at 6 mg/kg [23]: 52.7%

More lines, main results first:

Row | EC50 [4] [µg/mL] | Activity [6] [%] | Structure (SMILES) | inhibition in vivo [1] [%] | inhibition in vivo [2] [%] | inhibition (INH) [3] [%] | inhibition in vivo [5] [%] | Activity [7] | Activity [8] | Activity [9] | Activity [10] | Activity [11] | Activity [12] | Activity [13] | Activity [14] | Activity [15] | Activity [16] | Activity [17] | Activity [18] | also measured
8 | 21.3 (≈ 49.4 µM) | 0.66 | O=C(CO[N+](=O)[O-])NNC(=O)c1ccc(-n2[nH]c(=O)cc2-c2ccc(Cl)cc2)cc1 | 5.88 | 11.4 | 10.78 | 5.84 |  |  |  |  |  |  |  |  |  |  |  |  | 
9 | 26.7 (≈ 67.3 µM) | 0.51 | O=C(CO[N+](=O)[O-])NNC(=O)c1ccc(-n2[nH]c(=O)cc2-c2ccccc2)cc1 | 19.8 | 16.1 | 53.92 | 20.5 |  |  |  |  |  |  |  |  |  |  |  |  | 
10 | 17.8 (≈ 43.1 µM) | 0.69 | O=C(CO[N+](=O)[O-])NNC(=O)c1ccc(-n2[nH]c(=O)cc2-c2ccccc2O)cc1 | 23 | 19.3 | 16.66 | 16.4 |  |  |  |  |  |  |  |  |  |  |  |  | 
11 | 66.8 (≈ 156 µM) | 0.32 | COc1ccccc1-c1cc(=O)[nH]n1-c1ccc(C(=O)NNC(=O)CO[N+](=O)[O-])cc1 |  | 55.7 | 51.96 | 57.9 | Non-toxic | Non-toxic | Non-toxic | Non-toxic | Non-toxic | Non-toxic | Non-toxic | Non-toxic | Non-toxic | Non-toxic | Non-toxic | Non-toxic | inhibition in vivo at 6 mg/kg ([1]; dose 6 mg/kg): 55.1%
12 | 49.1 (≈ 111 µM) | 0.39 | O=C(CO[N+](=O)[O-])NNC(=O)c1ccc(-n2[nH]c(=O)cc2-c2ccc([N+](=O)[O-])cc2)cc1 | 23.6 | 27.1 | 45.09 | 24 | Non-toxic | Non-toxic | Non-toxic | Non-toxic | Non-toxic | Non-toxic | Non-toxic | Non-toxic | Non-toxic | Non-toxic | Non-toxic | Non-toxic | 
